# Shown are actives, neighbours in structure and some others; about 2.1% of the full set was active somewhere.
# RanGTP-Impb inh: inhibitors of RanGTP-importin-beta interaction, primary screen, biochemical, FRET, CFP-Ran, YFP-importin-beta, homogeneous. cell-free CFP-Ran/YFP-importin-beta FRET ratio. 300,000 tested, 1.1% active. inhibition, % (no concentration beside the values);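 active = more than half of the replicate wells show a fall in the fluorescence ratio signal beyond about 16%, limit read from the data, passing the limit was not always enough; inconclusive = exactly half of the replicate wells pass the set limit; inactive = fewer than half of replicates pass the limit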;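 also: 0% = DMSO wells and 100% = Ran loaded with GDP instead of GTP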
# Runt-SMMHC FRET: inhibitors of RUNX1 Runt–CBFb-SMMHC binding, primary screen, biochemical, FRET, Cerulean-Runt, Venus-CBFb-SMMHC, uHTS; 220,000 tested, 0.74% active; Cerulean-Runt/Venus-CBFb-SMMHC FRET ratio 530/480, 1 h; inhibition, % at 20 µM; Runt-related transcription factor 1 (Homo sapiens) + Core-binding factor subunit beta …;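 active = mean inhibition across duplicate retests at 20 µM reaching about 50%, limit read from the data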;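 also: 0% = DMSO wells and 100% = wells with excess untagged CBFb-SMMHC; inhibitors lower the FRET ratio by blocking Runt binding to CBFb-SMMHC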
# p97 ATPase inh: inhibitors of human p97 ATPase, primary screen, biochemical | Transitional endoplasmic reticulum ATPase (Homo sapiens), P55072 | recombinant p97 ATPase, Kinase-Glo ATP luminescence, 3 h | 220,000 tested, 0.42% active | inhibition, % at 8 µM; in the data active = inhibition above about 15%;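 also: 0% = DMSO vehicle and 100% = wells lacking enzyme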
# Hck-Nef inh: inhibitors of Nef-activated human Hck kinase, primary screen, biochemical, Z-Lyte FRET, 384-well, Hck-YEEI; Tyrosine-protein kinase HCK (Homo sapiens), P08631; 220,000 tested, 0.68% active; inhibition, % at 20 µM; Recombinant Hck-YEEI plus Nef, Z-Lyte FRET kinase assay;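 active = Hck-Nef kinase inhibition above about 50%, limit read from the data; inactive = inhibition below that limit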;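 also: 0% = DMSO with Hck plus Nef and 100% = Hck alone without Nef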
# Target sequence (P08631 whole entry, looked up): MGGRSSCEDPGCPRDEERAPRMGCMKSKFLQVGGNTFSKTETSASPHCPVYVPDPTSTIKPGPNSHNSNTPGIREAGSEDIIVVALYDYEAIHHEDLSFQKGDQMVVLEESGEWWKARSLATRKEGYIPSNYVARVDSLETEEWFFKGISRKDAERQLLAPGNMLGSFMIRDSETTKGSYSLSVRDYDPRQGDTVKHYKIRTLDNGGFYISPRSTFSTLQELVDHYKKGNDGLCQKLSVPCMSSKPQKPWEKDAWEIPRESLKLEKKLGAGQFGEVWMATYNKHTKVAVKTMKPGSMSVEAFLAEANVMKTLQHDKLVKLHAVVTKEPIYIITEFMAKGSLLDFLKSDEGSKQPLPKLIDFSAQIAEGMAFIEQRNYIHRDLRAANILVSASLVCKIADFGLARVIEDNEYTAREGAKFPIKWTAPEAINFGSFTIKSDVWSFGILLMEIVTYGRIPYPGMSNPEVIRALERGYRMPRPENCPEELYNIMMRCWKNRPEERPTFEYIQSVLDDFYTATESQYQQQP
# Runt-CBFb FRET: inhibitors of RUNX1 Runt–CBFb binding, primary screen, biochemical, FRET, Cerulean-Runt, Venus-CBFb, uHTS. Runt-related transcription factor 1 (Homo sapiens) + Core-binding factor subunit beta …. Cerulean-Runt/Venus-CBFb FRET ratio 530/480, 1 h. inhibition, % at 20 µM. 220,000 tested, 0.46% active. AID 1496, 2009;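 active = inhibition over about 50% at 20 µM in the single-dose screen, limit read from the data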;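 also: 0% = DMSO wells and 100% = excess unlabeled CBFb competitor control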
#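 Assay system: Cerulean-Runt domain fusion protein, energy donor; Signal: fluorescence energy transfer, 422 nm excitation, 530/480 nm emission; Timing: 1 h compound exposure, room temperature; Control set: unlabeled CBFb; Medium: Tris buffer pH 7.5 with salts and BSA; Compound: single test concentration of 20 µM, 1% DMSO final; Probe or stimulus: Venus-CBFb 100 nM.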
# TbHK1 inh: Trypanosoma brucei hexokinase 1 inhibitors, primary screen, biochemical, G6PDH-coupled NADH absorbance, MLSCN library; recombinant TbHK1, G6PDH-coupled NADH A340; 220,000 tested, 0.11% active; hexokinase 1 [Trypanosoma brucei]; AID 1430, 2008; inhibition, % at 10 µM;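 active = inhibition of 50% or more in the single-dose primary screen; inactive = inhibition below 50%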
# Starred values were filed as active, the others as inactive; u = inconclusive; x = no result given.
SMILES,RanGTP-Impb inh,Runt-SMMHC FRET,p97 ATPase inh,Hck-Nef inh,Runt-CBFb FRET,TbHK1 inh
O=C(NCCc1ccccc1)c1ccc2nc(-c3ccco3)c(-c3ccco3)nc2c1,39*,-45,4,15,2,-9
COC(=O)c1cc(S(=O)(=O)N2CCN(c3ccc(F)cc3)CC2)c[nH]1,5,x,x,x,x,x
Cc1ccc(-c2csc(NC(=O)/C=C/c3ccco3)c2C(=O)O)cc1,u,-4,4,52*,12,-1
CCOC(=O)c1nn(-c2ccc(Cl)cc2C)ccc1=O,2,x,x,x,x,x
COC(=O)C1=CNC=C(C(=O)OC)C1c1ccc(Cl)cc1,4,83*,-5,32,38,-6
CCCN1C=CC(=CC=C(C#N)C#N)C=C1,34*,-30,-8,-3,-14,-5
N#CCC(=O)N/N=C/c1ccc(N2N=C(c3ccccc3)CC2c2ccccc2)cc1 (configuration not stated),99*,x,x,x,x,x
COc1cc(NS(=O)(=O)c2ccc(C)cc2)c2ncccc2c1,2,2,2,-1,1,-5
C=CCS/C(N)=N\N=C\c1cc(Br)cc([N+](=O)[O-])c1O,8,-2,6,27,-2,8
CCN(CC(=O)NCc1ccc(F)cc1)CC(=O)NC1CCCC1,1,x,x,x,x,x
COC(=O)C1=CN(Cc2ccc(OC)cc2)C=C(C(=O)OC)C1c1cc(OC)c(OC)c(OC)c1,13,x,x,x,x,x
Nc1c(C(=O)NC2CCCCC2)c2nc3ccccc3nc2n1/N=C/c1ccco1,x,52*,x,x,17,x
CCCCn1c(N)c(N(CCOC)C(=O)c2sc3cc(F)ccc3c2Cl)c(=O)[nH]c1=O,-2,x,x,x,x,x
CC1CCCC(C)N1C(=O)Cn1cnc2cc([N+](=O)[O-])ccc2c1=O (configuration not stated),u,2,4,-16,-1,-2
CCOC(=O)c1c(NC(=O)CC)sc2c1CCN(Cc1ccccc1)C2,89*,x,x,x,x,x
O=C(Cc1c(O)c2ccccc2[nH]c1=O)NCc1cccc(F)c1,-4,-2,4,-2,-1,2
CN(C)c1ccc(/C=C(\C#N)C(=O)NCc2ccco2)cc1,u,58*,1,4,90*,-4
CC1=NN(C(=O)c2ccoc2C)C(O)(C(F)(F)F)C1 (configuration not stated),1,-1,-2,12,-1,6
COc1ccc(C2c3ccc(O)cc3Oc3ncn(Cc4ccco4)c(=N)c32)cc1 (configuration not stated),3,28,12,18,97*,-1
Clc1nc2nc3n(c2nc1Cl)CCC3,-2,-5,6,8,3,-30
O=[N+]([O-])c1ccc(Oc2cccc3cccnc23)c([N+](=O)[O-])c1,-13,-24,4,15,-1,-8
Clc1ccc(-c2cn3nc4c(nc3n2)CCCC4)cc1,70*,57,2,1,12,-7
CC(C)c1ccc(S(=O)(=O)/N=C2/C=C(Sc3ncn[nH]3)C(=O)c3ccccc32)cc1,x,36,22*,-2,4,4
N#Cc1c2c(c(NCc3ccco3)n3c1nc1ccccc13)CCC2,6,x,9,11,17,-13
Cc1cccc2cc(C#N)c(NCCNS(=O)(=O)c3ccc4c(c3)OCCO4)nc12,u,76*,0,19,28,4
SMILES,RanGTP-Impb inh,Runt-SMMHC FRET,p97 ATPase inh,Hck-Nef inh,Runt-CBFb FRET,TbHK1 inh
S=C(Nc1ccc(Nc2ccccc2)cc1)N1CCN(c2ncccn2)CC1,3,-4,-3,-10,3,-6
CC(C)Cn1c2nc3ccccc3nc2c2c(=O)n(CCN3CCOCC3)cnc21,6,11,-6,3,8,-27
Cc1ccc(S(=O)(=O)N2C(=O)CCC2C(=O)O/N=C(\N)c2cccc([N+](=O)[O-])c2)cc1 (configuration not stated),0,x,x,x,x,x
COCCCNC(=O)CCSc1ccc(C)cc1,0,1,-8,-1,-1,-1
Cc1ccc(CNc2nc(C)nc3sc4c(c23)CCC4)cc1,25*,0,2,1,-2,-3
Cc1cc(C)n(-c2nc3ccccc3nc2Nc2ccc3[nH]c(=O)[nH]c3c2)n1,32*,-8,5,-1,-3,-6
CNCc1ccccc1Sc1cccc(O)c1,4,1,2,1,-1,-1
Cc1ccc(CNC(=O)CCC(=O)n2ncc3cc(C)ccc32)cc1,4,x,x,x,x,x
COCOc1ccc(/C=C2/Oc3cc(OCOC)cc(OCOC)c3C2=O)c(OCOC)c1,104*,x,x,x,x,x
COc1ccc2c(c1OC)C(=O)N(c1ccc(C)c(C)c1)C2=O,75*,-10,0,-11,-1,-1
Cc1ccc(NC(=O)CCC(=O)N/N=C/c2ccc([N+](=O)[O-])o2)cc1C,21*,0,2,21,3,-9
Cc1cccc(C)c1NC(=S)N(CCN(C)C)Cc1cccs1,-1,2,2,23,0,1
CCN(CC)c1ccc(/C=C(\C#N)C(=O)NCc2ccco2)cc1,x,60*,-9,7,19,-5
CC1(C)CC(=O)C2=C(C1)Nc1ccccc1NC2,-10,87*,-1,25,-28,-37
O=C(Nc1ccc2nc(-c3cccs3)c(-c3cccs3)nc2c1)NC1CC1,121*,-73,3,7,-13,-7
COCCNC(=O)c1c(N)n(/N=C/c2cccs2)c2nc3ccccc3nc12,95*,24,1,4,62*,-40
CCCOc1cccc(C(=O)N/N=C/c2ccoc2)c1,5,x,x,x,x,x
CCN(CC)c1ccc2ccc(=O)oc2c1,95*,92*,6,114*,39,-1

# Screening data from PubChem.
